A short description of data set [1]: Selectivity ratio of IC50 for human MDA-MB-231 cells to IC50 for human MKN45 cells. In kind it is ADME, cell-based. To be noted: mkn-45. A digest of the protocol: (§1)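 Both IC50s in each ratio come from one proliferation assay. Cells were seeded and exposed the next day to a range of concentrations for 72 h, then read by SRB or MTT. IC50s were fitted by four-parameter concentration–response, with each concentration at least in triplicate and at least 2 experiments. BaF3/TPR-Met is murine pre-B BaF3 transfected with TPR-MET and puromycin-selected.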

Data set [2] deals with Epidermal growth factor receptor (Homo sapiens) (UniProt P00533). Put plainly: Inhibition of recombinant EGFR (unknown origin) using poly (Glu, Tyr) 4:1 as substrate at 1000 nM incubated for 60 mins by ELISA relative to control. In a few lines: (§2)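 Recombinant tyrosine kinases assayed on wells precoated with poly(Glu,Tyr)4:1 (20 µg/mL). ATP 10 µmol/L in HEPES pH 7.4 buffer with MgCl2, MnCl2, Na3VO4 and DTT; compound in 1% DMSO, 1% DMSO as control. Reaction 60 min at 37 °C. Phosphotyrosine detected with PY99 and HRP anti-mouse, o-phenylenediamine, A490. Inhibition % relative to control; two experiments.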
(In an ELISA, binding on a coated surface is turned into a signal by an enzyme label.)

The target of data set [3] is T1, TPR/MET fusion protein (Mus musculus) (UniProt P16056+F6ZDS4). Put plainly: Inhibition of TPR-MET in mouse BAF3 cells assessed as reduction in AKT phosphorylation at Serine 473 at 10 nM after 1 hr by Western blot analysis. In kind it is cell-based. A digest of the protocol:
(§3)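 BaF3 stably expressing TPR-MET (puromycin-selected), grown with IL-3-conditioned medium. Treated 1 h at 37 °C, lysed in SDS sample buffer. 10% SDS-PAGE and immunoblot for phospho-c-Met, phospho-ERK1/2, phospho-AKT and totals; ECL detection.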
Background: In western blotting, separated proteins are transferred to a membrane and probed.

Data set [4] in a line: Selectivity ratio of IC50 for human NCI-H661 cells to IC50 for mouse BAF3 cells expressing TPR-MET. The format is ADME, cell-based. A digest of the protocol:
as §1

Data set [5] deals with Tyrosine-protein kinase Mer (Homo sapiens, UniProt Q12866). Put plainly: Inhibition of recombinant c-Mer (unknown origin) using poly (Glu, Tyr) 4:1 as substrate incubated for 60 mins by ELISA.
Another data set has as its system Mus musculus. The data set is described as follows: Toxicity in athymic nude mouse xenografted with human EBC1 cells assessed as body weight loss at 6.25 to 25 mg/kg, po bid for 21 days measured twice a week during compound dosing. The format is organism-based. To be noted: in vivo, 504 h. In a few lines: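 Nude mice carrying s.c. EBC-1 tumor fragments, randomized at 100–200 mm³ (n=6 treated, n=12 vehicle). Dosed orally twice daily for 21 days. Body weight and caliper tumor volume measured twice weekly.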
In general terms: Xenograft models place foreign cells or tissue in a host animal.

Data set [6] can be described thus: Selectivity ratio of IC50 for human Bel7404 cells to IC50 for human EBC1 cells. In kind it is ADME, cell-based. In a few lines: as §1
Data set [7] can be described thus: Selectivity ratio of IC50 for human NCI-H661 cells to IC50 for human EBC1 cells. In kind it is ADME, cell-based. In a few lines: as §1
For data set [8], the target named is Ephrin type-A receptor 2 (Homo sapiens) (UniProt P29317). The data set is described as follows: Inhibition of recombinant EPHA2 (unknown origin) using poly (Glu, Tyr) 4:1 as substrate at 1000 nM incubated for 60 mins by ELISA relative to control. A digest of the protocol:
as §2

Data set [9] can be described thus: Selectivity ratio of IC50 for human SMMC7721 cells to IC50 for mouse BAF3 cells expressing TPR-MET. The format is ADME, cell-based.
In data set [10] the target is Hepatocyte growth factor receptor (Homo sapiens, UniProt P08581). Put plainly: Inhibition of c-Met in human MKN45 cells assessed as reduction in AKT phosphorylation at Serine 473 at 10 nM after 1 hr by Western blot analysis. In kind it is cell-based. To be noted: MKN-45. In a few lines: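 EBC-1 or MKN45 cells treated with compound 1 h at 37 °C without HGF, then lysed in 1× SDS sample buffer. Lysates run on 10% SDS-PAGE and transferred to nitrocellulose. Probed with antibodies to c-Met, phospho-c-Met, phospho-ERK1/2, phospho-AKT, AKT and GAPDH, then HRP secondary. ECL detection.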

The next data set relates to 786-0. The data set is described as follows: Antiproliferative activity against human 786-0 cells after 72 hrs by SRB or MTT assay. To be noted: 786-0, 72 h. The format is functional, cell-based. A digest of the protocol:
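Cells seeded, exposed next day to a range of concentrations for 72 h. Growth read by sulforhodamine B or MTT. IC50 from four-parameter concentration-response fit. Each concentration tested at least in triplicate, with at least 2 experiments.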

Data set [11] is described as follows: Selectivity ratio of IC50 for human NCI-H3122 cells to IC50 for human EBC1 cells. The format is ADME, cell-based. A digest of the protocol: as §1
For data set [12], the target named is Macrophage-stimulating protein receptor (Homo sapiens) (UniProt Q04912). The data set is described as follows: Inhibition of recombinant RON (unknown origin) using poly (Glu, Tyr) 4:1 as substrate at 1000 nM incubated for 60 mins by ELISA relative to control. A digest of the protocol:
as §2

For data set [13], the target named is T1, TPR/MET fusion protein (Mus musculus). Put plainly: Inhibition of TPR-MET phosphorylation in mouse BAF3 cells at 10 nM after 1 hr by Western blot analysis. The format is cell-based. In a few lines: as §3
Data set [14] in a line: Selectivity ratio of IC50 for human U87MG cells to IC50 for mouse BAF3 cells expressing TPR-MET. In kind it is ADME, cell-based.
The nature of data set [15]: Selectivity ratio of IC50 for human SPCA4 cells to IC50 for human MKN45 cells. In kind it is ADME, cell-based, SPC-A4. To be noted: SPCA4 cells versus MKN45 cells.
Data set [16] is described as follows: Selectivity ratio of IC50 for human BGC823 cells to IC50 for human MKN45 cells. In kind it is ADME, cell-based. To be noted: bgc-823. A digest of the protocol: as §1
The target in data set [17] is Proto-oncogene tyrosine-protein kinase receptor Ret (Homo sapiens) (UniProt P07949). Put plainly: Inhibition of recombinant RET (unknown origin) using poly (Glu, Tyr) 4:1 as substrate at 1000 nM incubated for 60 mins by ELISA relative to control. In a few lines:
as §2

Data set [18] can be described thus: Antitumor activity against human EBC1 cells xenografted in athymic nude mouse assessed as tumor growth inhibition at 25 mg/kg, po bid for 21 days measured twice a week during compound dosing relative to control. In kind it is functional. To be noted: EBC-1, po, 504 h, read-out: TGI. A digest of the protocol: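 Nude mice bearing s.c. tumours. Cells were first grown s.c. to 700–800 mm³, then 1.5 mm³ fragments were transplanted s.c. into the right flank. Mice were randomised at 100–200 mm³ (n=6 treated, n=12 vehicle) and dosed orally twice daily for 21 days. Caliper measurement twice weekly; TV = length×width²/2. TGI taken on the final day versus vehicle; Student's t test.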

A short description of data set [19]: Selectivity ratio of IC50 for human MGC803 cells to IC50 for human EBC1 cells. The format is ADME, cell-based. To be noted: mgc-803. A digest of the protocol: as §1
Data set [20] in a line: Selectivity ratio of IC50 for human NCI-HCC827 cells to IC50 for mouse BAF3 cells expressing TPR-MET. In kind it is ADME, cell-based. A digest of the protocol:
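Each cell line was seeded in 96-well plates, then exposed the next day to a range of compound concentrations for 72 h. Growth was read by SRB or MTT assay, and IC50 was fitted by a four-parameter concentration-response curve. Each concentration was run at least in triplicate, in at least 2 experiments. BaF3/TPR-Met are murine pre-B BaF3 cells transfected with TPR-MET cDNA and selected in puromycin.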

A short description of data set [21]: Selectivity ratio of IC50 for human NCI-H1299 cells to IC50 for mouse BAF3 cells expressing TPR-MET. In kind it is ADME, cell-based. In a few lines: as §1
Data set [22] is described as follows: Selectivity ratio of IC50 for human Calu3 cells to IC50 for mouse BAF3 cells expressing TPR-MET. The format is ADME, cell-based. In a few lines: as §1

The source made the active and inactive calls. The calls are words filed in the database; no cut-off is given here.

By inhibition is commonly meant the share of the control response that was lost under treatment. One may read the IC50 as the point on the concentration scale where inhibition reaches its midpoint.

T1 sequence (F6ZDS4 whole entry partner, the tested form may be a part): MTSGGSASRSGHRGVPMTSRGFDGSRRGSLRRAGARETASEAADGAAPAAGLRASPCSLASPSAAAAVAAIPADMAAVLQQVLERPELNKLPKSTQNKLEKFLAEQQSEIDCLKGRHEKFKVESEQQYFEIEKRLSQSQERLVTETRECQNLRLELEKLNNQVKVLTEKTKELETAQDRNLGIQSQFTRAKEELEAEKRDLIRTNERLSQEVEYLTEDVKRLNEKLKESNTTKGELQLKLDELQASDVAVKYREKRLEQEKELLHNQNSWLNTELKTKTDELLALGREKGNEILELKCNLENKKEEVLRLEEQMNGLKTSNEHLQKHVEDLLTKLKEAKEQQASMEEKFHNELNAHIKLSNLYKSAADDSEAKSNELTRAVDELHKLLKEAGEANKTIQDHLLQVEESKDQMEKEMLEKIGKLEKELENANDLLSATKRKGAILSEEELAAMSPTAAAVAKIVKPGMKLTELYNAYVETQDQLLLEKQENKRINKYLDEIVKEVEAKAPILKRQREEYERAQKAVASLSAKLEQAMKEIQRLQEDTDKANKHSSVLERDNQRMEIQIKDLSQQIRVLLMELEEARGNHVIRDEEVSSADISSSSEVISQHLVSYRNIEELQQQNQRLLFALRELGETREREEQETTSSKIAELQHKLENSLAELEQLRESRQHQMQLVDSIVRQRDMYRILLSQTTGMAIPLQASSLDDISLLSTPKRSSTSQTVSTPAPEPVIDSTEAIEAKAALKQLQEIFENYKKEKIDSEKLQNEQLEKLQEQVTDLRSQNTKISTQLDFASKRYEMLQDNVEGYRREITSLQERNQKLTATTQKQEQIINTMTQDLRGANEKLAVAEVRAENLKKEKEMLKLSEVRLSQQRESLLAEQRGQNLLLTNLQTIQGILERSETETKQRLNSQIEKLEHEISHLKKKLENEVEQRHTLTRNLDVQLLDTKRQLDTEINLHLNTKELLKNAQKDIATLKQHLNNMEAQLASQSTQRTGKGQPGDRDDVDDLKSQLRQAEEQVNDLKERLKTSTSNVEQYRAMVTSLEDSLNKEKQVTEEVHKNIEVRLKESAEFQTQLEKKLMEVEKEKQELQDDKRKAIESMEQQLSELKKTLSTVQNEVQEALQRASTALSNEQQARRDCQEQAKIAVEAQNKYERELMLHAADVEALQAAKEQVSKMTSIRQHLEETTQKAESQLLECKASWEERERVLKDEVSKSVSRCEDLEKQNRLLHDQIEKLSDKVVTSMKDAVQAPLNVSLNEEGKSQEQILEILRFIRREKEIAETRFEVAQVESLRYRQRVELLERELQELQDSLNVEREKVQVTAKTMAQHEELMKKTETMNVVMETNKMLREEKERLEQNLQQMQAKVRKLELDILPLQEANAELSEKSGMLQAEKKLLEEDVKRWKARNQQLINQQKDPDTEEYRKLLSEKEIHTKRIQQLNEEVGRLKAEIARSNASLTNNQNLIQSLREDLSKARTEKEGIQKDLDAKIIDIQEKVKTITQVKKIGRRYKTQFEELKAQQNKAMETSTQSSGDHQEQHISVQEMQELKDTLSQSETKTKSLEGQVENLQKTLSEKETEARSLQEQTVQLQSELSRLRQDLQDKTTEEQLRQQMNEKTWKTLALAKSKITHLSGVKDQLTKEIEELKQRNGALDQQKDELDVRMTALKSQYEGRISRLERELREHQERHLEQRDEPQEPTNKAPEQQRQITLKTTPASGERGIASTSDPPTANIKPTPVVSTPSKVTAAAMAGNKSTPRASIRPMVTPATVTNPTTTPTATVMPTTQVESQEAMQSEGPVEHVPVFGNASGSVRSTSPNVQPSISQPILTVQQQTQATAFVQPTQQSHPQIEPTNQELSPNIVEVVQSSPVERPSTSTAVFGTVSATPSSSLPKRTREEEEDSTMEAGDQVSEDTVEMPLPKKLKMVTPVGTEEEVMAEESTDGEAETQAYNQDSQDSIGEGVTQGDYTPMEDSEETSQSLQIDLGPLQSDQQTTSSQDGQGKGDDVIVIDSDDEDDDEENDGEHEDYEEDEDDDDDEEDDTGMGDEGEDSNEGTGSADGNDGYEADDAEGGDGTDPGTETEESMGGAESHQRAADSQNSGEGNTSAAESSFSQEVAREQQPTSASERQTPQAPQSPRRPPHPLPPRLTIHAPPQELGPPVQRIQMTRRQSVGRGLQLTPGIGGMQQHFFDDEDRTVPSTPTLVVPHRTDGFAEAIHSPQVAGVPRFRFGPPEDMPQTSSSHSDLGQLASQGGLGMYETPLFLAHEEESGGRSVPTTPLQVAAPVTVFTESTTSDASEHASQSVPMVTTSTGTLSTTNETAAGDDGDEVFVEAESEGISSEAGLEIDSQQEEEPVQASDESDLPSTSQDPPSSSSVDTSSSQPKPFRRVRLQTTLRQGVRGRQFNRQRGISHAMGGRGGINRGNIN
T1 sequence (P16056 25-1379 limits assumed): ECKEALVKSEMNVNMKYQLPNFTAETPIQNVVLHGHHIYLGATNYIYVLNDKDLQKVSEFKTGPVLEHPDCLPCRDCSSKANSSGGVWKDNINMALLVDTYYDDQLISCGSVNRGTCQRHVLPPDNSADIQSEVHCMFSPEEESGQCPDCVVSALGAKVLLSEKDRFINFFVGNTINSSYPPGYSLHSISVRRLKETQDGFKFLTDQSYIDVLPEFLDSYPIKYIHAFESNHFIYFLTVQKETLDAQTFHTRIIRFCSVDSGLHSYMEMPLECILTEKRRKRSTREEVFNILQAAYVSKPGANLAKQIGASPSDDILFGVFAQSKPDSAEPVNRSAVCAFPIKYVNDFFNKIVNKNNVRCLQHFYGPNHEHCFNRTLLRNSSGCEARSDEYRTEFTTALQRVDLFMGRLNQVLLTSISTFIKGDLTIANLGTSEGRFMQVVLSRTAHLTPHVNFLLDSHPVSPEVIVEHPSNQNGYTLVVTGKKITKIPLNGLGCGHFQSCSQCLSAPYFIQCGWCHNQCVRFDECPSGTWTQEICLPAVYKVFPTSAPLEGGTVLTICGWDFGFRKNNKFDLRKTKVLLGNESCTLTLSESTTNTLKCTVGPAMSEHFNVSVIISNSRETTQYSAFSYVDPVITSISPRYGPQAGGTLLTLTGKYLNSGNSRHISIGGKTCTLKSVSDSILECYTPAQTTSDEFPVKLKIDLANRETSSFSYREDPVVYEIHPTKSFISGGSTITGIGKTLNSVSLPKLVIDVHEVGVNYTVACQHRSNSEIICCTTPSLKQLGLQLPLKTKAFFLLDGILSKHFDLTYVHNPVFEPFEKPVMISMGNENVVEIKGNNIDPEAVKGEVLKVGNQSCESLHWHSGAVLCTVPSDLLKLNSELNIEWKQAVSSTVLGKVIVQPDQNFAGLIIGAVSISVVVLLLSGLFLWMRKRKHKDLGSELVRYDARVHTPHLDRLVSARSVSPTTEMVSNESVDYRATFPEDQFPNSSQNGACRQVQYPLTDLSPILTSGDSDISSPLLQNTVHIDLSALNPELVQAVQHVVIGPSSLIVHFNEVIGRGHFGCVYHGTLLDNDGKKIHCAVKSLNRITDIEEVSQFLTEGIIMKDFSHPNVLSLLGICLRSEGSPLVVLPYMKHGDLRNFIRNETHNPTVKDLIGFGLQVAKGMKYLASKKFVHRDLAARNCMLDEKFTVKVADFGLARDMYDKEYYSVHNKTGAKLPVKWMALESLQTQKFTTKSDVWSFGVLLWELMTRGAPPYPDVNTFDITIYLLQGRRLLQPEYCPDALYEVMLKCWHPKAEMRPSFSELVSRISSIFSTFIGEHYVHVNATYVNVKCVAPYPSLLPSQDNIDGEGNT
Ephrin type-A receptor 2 (Homo sapiens), sequence (P29317 whole entry): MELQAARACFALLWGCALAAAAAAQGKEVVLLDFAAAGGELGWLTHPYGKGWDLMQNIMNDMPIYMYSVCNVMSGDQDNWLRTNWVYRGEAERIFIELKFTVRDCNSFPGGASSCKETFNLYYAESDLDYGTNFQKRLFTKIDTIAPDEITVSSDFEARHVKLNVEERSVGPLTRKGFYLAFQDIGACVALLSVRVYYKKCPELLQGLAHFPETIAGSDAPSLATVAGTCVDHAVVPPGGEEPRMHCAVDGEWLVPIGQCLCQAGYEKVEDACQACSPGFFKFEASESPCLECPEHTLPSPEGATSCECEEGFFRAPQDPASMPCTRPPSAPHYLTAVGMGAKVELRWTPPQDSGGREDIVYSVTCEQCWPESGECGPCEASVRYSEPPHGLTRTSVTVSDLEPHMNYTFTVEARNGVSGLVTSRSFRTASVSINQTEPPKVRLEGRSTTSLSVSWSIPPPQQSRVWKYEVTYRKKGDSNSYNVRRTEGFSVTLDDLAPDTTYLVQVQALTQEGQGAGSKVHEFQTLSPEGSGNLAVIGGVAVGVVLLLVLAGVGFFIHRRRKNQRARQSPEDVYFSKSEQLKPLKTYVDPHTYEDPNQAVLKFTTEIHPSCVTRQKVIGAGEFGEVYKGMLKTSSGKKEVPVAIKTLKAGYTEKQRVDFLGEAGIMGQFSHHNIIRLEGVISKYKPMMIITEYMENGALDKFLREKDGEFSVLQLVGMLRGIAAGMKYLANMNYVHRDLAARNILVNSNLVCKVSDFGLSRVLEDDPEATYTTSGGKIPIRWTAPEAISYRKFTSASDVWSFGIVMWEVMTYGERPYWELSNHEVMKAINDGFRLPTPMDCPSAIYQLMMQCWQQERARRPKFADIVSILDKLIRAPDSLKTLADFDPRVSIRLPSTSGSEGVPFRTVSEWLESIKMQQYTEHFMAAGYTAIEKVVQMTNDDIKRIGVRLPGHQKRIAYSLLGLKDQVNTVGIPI

As to `Fc1ccc(-c2cnc3nnc(C(F)(F)c4ccc5ncccc5c4)n3n2)cc1`, the Ratio IC50 in [1] was more than 10000; in data set [4], more than 10000; in data set [6] it was 10000; in [7], 10000; in data set [9], 10000; in data set [11], 10000. Further, the “Ratio IC50” value was 10000 in data set [14]; more than 10000 in [16]; more than 10000 in data set [19]; 10000 in [20]; 10000 in data set [21]; more than 10000 in [22]. In addition, the inhibition in [2] amounted to 33.2%; in data set [8], 6.1%; in [12], 33.9%; in data set [17], 29.9%. Also, the inhibition result in data set [3], in data set [10] and in data set [13] was “Active” throughout. Besides, the results for the half-inhibitory concentration (IC50) (in data set [5]; with 786-0) were more than 1 µM and more than 10 µM, respectively. Also, in the data set with Mus musculus, the Activity result is recorded as “Non-toxic”. Moreover, the selectivity ratio in data set [15] was more than 10000. The inhibition in vivo at 25 mg/kg in [18] was 97.1%.

The values are drawn from ChEMBL document CHEMBL3797175, “Discovery of 6-(difluoro(6-(4-fluorophenyl)-[1,2,4]triazolo[4,3-b][1,2,4]triazin-3-yl)methyl)quinoline as a highly potent and selective c-Met inhibitor” (Eur J Med Chem, 2016).
